Experimental data from ChEMBL document CHEMBL4177561, “Development of Selective, Orally Active GPR4 Antagonists with Modulatory Effects on Nociception, Inflammation, and Angiogenesis” (J Med Chem, 2017).

Experiments:
[1] = Clearance in Sprague-Dawley rat at 1 mg/kg, iv; format: ADME, organism-based; conditions: in vivo
Outline: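 Female Sprague-Dawley rats with femoral artery and vein catheters received a single iv dose of 1 mg/kg in NMP:PEG200 (30:70). Clearance is the mean ± SD of four animals.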

Rattus norvegicus = assay: Dose normalized AUC in Sprague-Dawley rat at 3 mg/kg, po; format: ADME, organism-based; conditions: in vivo
Outline: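 Catheterized female Sprague-Dawley rats received a single oral dose of 3 mg/kg as a suspension in CMC:water:Tween 80 (0.5:99:0.5). This followed a 48 h wash-out after iv dosing in the same animals.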

[2] = Drug level in blood of methylated BSA and complete Freund's adjuvant sensitized Lewis rat antigen-induced arthritis model at 30 mg/kg, po bid for 7 days and measured 2 hrs post dose; format: ADME, organism-based; conditions: read-out: Drug uptake
Outline: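 Lewis rat AIA model, 30 mg/kg po bid. Blood concentration was measured on day 7 at 2 h post dose. Values are the mean of n = 5.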

[3] = Drug level in blood of FVB mouse chamber implant model at 30 mg/kg, po bid for 4 days measured at 2 hrs on day 4; conditions: read-out: Drug uptake
[4] = Drug level in blood of FVB mouse chamber implant model at 30 mg/kg, po bid for 4 days measured at 16 hrs on day 4; conditions: read-out: Drug uptake

Compound | clearance [1] [mL/min/kg] | AUC/dose (Rattus norvegicus) [µmol·h/L] | concentration at 2 h [2] [µM] | concentration at 2 h [3] [µM] | concentration at 16 h [4] [µM]
CCc1nn2c(C)cc(C)nc2c1Cc1ccc(CCCC2(O)CCNCC2)cc1 | 49 | 0.53 | – | – | –
CCc1nn2c(C)cc(C)nc2c1Cc1ccc(CCCN2CCN(C(C)C)CC2)cc1 | 29 | 1.1 | – | – | –
CCc1nn2c(C)cc(C)nc2c1Cc1ccc(CCC(=O)N2CCNCC2)cc1 | 28 | 1.2 | – | – | –
CCc1nn2c(C)cc(C)nc2c1Cc1ccc(/C=C/CN2CCNC(=O)C2)cc1 | 4 | 13.6 | 23 | – | –
CCc1nn2c(C)cc(C)nc2c1Cc1ccc(CCC(O)C2CCNCC2)cc1 (centres undefined) | 31 | 0.49 | – | – | –
CCc1nn2c(C)cc(C)nc2c1Cc1ccc(-c2nnc(C3CCNCC3)o2)cc1 | 6 | 6.7 | – | 9.03 | 0.09
CCc1nn2c(C)cc(C)nc2c1Cc1ccc(/C=C/CN2CCN(C(C)C)CC2)cc1 | 12 | 3.2 | – | – | –
CCc1nn2c(C)cc(C)nc2c1Cc1ccc(/C=C/CN2CCN(C[C@@H](O)CO)CC2)cc1 | 11 | 5.1 | – | – | –
